{"source": "ChEMBL document CHEMBL4725234", "about": "“Structure-activity relationship analyses of fusidic acid derivatives highlight crucial role of the C-21 carboxylic acid moiety to its anti-mycobacterial activity” (Bioorg Med Chem, 2020)", "system": "Mycobacterium tuberculosis", "assay": "Antimycobacterial activity against Mycobacterium tuberculosis H37Rv", "assay_type": "functional", "how_it_was_run": "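Drug-sensitive M. tuberculosis H37Rv grown in a glycerol-containing medium; MIC99 is the minimum concentration that inhibits growth of 99% of the bacterial population.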", "data": [{"compound": "CC(=O)O[C@H]1C[C@@]2(C)[C@@H](C[C@@H](O)[C@H]3[C@@]4(C)CC[C@@H](OC(=O)c5ccc(C)cc5)[C@@H](C)[C@@H]4CC[C@@]32C)/C1=C(\\CCC=C(C)C)C(=O)O", "values": [{"measurement": "MIC99", "result": 31.3, "unit": "µM"}]}, {"compound": "COc1ccc(S(=O)(=O)NC(=O)/C(CCC=C(C)C)=C2\\[C@@H](OC(C)=O)C[C@@]3(C)[C@H]2C[C@@H](O)[C@H]2[C@@]4(C)CC[C@@H](O)[C@@H](C)[C@@H]4CC[C@@]23C)cc1", "values": [{"measurement": "MIC99", "result": 31.3, "unit": "µM"}]}, {"compound": "CC(=O)O[C@H]1C[C@@]2(C)[C@@H](C[C@@H](O)[C@H]3[C@@]4(C)CC[C@@H](OC(=O)c5ccc(Br)cc5)[C@@H](C)[C@@H]4CC[C@@]32C)/C1=C(\\CCC=C(C)C)C(=O)O", "values": [{"measurement": "MIC99", "result": "> 125", "unit": "µM"}]}, {"compound": "CC(=O)O[C@H]1C[C@@]2(C)[C@@H](C[C@@H](O)[C@H]3[C@@]4(C)CC[C@@H](O)[C@@H](C)[C@@H]4CC[C@@]32C)/C1=C(\\CCC=C(C)C)C(=O)N1CC(O)C1", "values": [{"measurement": "MIC99", "result": 40, "unit": "µM"}]}, {"compound": "CC(=O)O[C@H]1C[C@@]2(C)[C@@H](C[C@@H](O)[C@H]3[C@@]4(C)CC[C@@H](O)[C@@H](C)[C@@H]4CC[C@@]32C)/C1=C(\\CCC=C(C)C)C(=O)N/N=C/c1ccncc1", "values": [{"measurement": "MIC99", "result": 20, "unit": "µM"}]}, {"compound": "CCCCCCCCCC(=O)O[C@@H]1CC[C@@]2(C)[C@@H](CC[C@@]3(C)[C@H]2[C@H](O)C[C@H]2/C(=C(\\CCC=C(C)C)C(=O)O)[C@@H](OC(C)=O)C[C@@]23C)[C@@H]1C", "values": [{"measurement": "MIC99", "result": "> 125", "unit": "µM"}]}, {"compound": "CCC(=O)O[C@@H]1CC[C@@]2(C)[C@@H](CC[C@@]3(C)[C@H]2[C@H](O)C[C@H]2/C(=C(\\CCC=C(C)C)C(=O)NNS(C)(=O)=O)[C@@H](OC(C)=O)C[C@@]23C)[C@@H]1C", "values": [{"measurement": "MIC99", "result": 7.81, "unit": "µM"}]}, {"compound": "CC(=O)O[C@H]1C[C@@]2(C)[C@@H](C[C@@H](O)[C@H]3[C@@]4(C)CCC(=O)[C@@H](C)[C@@H]4CC[C@@]32C)/C1=C(\\CCC=C(C)C)C(=O)NNS(C)(=O)=O", "values": [{"measurement": "MIC99", "result": 62.5, "unit": "µM"}]}, {"compound": "CC(=O)O[C@H]1C[C@@]2(C)[C@@H](C[C@@H](O)[C@H]3[C@@]4(C)CC[C@@H](OC(=O)c5ccncc5)[C@@H](C)[C@@H]4CC[C@@]32C)/C1=C(\\CCC=C(C)C)C(=O)O", "values": [{"measurement": "MIC99", "result": 31.3, "unit": "µM"}]}, {"compound": "CC(=O)O[C@H]1C[C@@]2(C)[C@@H](C[C@@H](O)[C@H]3[C@@]4(C)CC[C@@H](O)[C@@H](C)[C@@H]4CC[C@@]32C)/C1=C(\\CCC=C(C)C)C(=O)N/N=C/c1cccnc1", "values": [{"measurement": "MIC99", "result": 20, "unit": "µM"}]}, {"compound": "CO/N=C1\\CC[C@@]2(C)[C@@H](CC[C@@]3(C)[C@H]2[C@H](O)C[C@H]2/C(=C(\\CCC=C(C)C)C(=O)O)[C@@H](OC(C)=O)C[C@@]23C)[C@@H]1C", "values": [{"measurement": "MIC99", "result": 20, "unit": "µM"}]}, {"compound": "CC(=O)O[C@H]1C[C@@]2(C)[C@@H](C[C@@H](OC(C)=O)[C@H]3[C@@]4(C)CC[C@@H](OC(C)=O)[C@@H](C)[C@@H]4CC[C@@]32C)/C1=C(\\CCC=C(C)C)C(=O)O", "values": [{"measurement": "MIC99", "result": 52.5, "unit": "µM"}]}, {"compound": "CC(=O)O[C@H]1C[C@@]2(C)[C@@H](C[C@@H](O)[C@H]3[C@@]4(C)CC[C@@H](O)[C@@H](C)[C@@H]4CC[C@@]32C)/C1=C(\\CCC=C(C)C)C(=O)NCCN1CCOCC1", "values": [{"measurement": "MIC99", "result": "> 125", "unit": "µM"}]}, {"compound": "CC(=O)O[C@H]1C[C@@]2(C)[C@@H](C[C@@H](O)[C@H]3[C@@]4(C)CC[C@@H](OC(=O)c5ccc(C(F)(F)F)cc5)[C@@H](C)[C@@H]4CC[C@@]32C)/C1=C(\\CCC=C(C)C)C(=O)O", "values": [{"measurement": "MIC99", "result": "> 125", "unit": "µM"}]}, {"compound": "CCC(=O)O[C@@H]1CC[C@@]2(C)[C@@H](CC[C@@]3(C)[C@H]2[C@H](O)C[C@H]2/C(=C(\\CCC=C(C)C)C(=O)NN)[C@@H](OC(C)=O)C[C@@]23C)[C@@H]1C", "values": [{"measurement": "MIC99", "result": 15.6, "unit": "µM"}]}, {"compound": "CC(=O)O[C@H]1C[C@@]2(C)[C@@H](C[C@@H](O)[C@H]3[C@@]4(C)CC[C@@H](O)[C@@H](C)[C@@H]4CC[C@@]32C)/C1=C(\\CCC=C(C)C)C(=O)N1CCC(O)CC1", "values": [{"measurement": "MIC99", "result": 40, "unit": "µM"}]}, {"compound": "CC(=O)O[C@H]1C[C@@]2(C)[C@@H](C[C@@H](O)[C@H]3[C@@]4(C)CC[C@@H](OC(=O)c5ccc(S(C)(=O)=O)cc5)[C@@H](C)[C@@H]4CC[C@@]32C)/C1=C(\\CCC=C(C)C)C(=O)O", "values": [{"measurement": "MIC99", "result": 31.3, "unit": "µM"}]}]}
